A1 inh: inhibitors of the anti-apoptotic protein A1, read as caspase activation; MEF A1-2A-BIM cells, Caspase-Glo 3/7 luminescence, 3 h; percent of clofoctol response, vehicle zero; caspase activation, % (no concentration beside the values); 330,000 tested, 0.066% active; AID 2462;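 active means over half of replicate activation scores above 10%, or exactly half above 10 with the replicate mean above 10; inconclusive means replicate mean below 10 yet half the replicates above 10; inactive means over half of replicates below 10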
T cruzi repl: T. cruzi replication inhibition; inhibition, % (no concentration beside the values); T. cruzi beta-gal in NIH3T3, luminescence, 90 h; 300,000 tested, 1.4% active;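 active means mean inhibition across valid replicates above about 55%, limit read from the data; inconclusive means mean below that limit but half or more replicates reach it; inactive means mean below it, under half of replicates reach it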;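 further: signal also drops with host cell toxicity which is not excluded here; higher percent means less beta-gal luminescence so fewer parasites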
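System: NIH/3T3 fibroblasts plus reporter T. cruzi. Medium: DMEM plus 2% FBS. Probe or stimulus: 5000 reporter trypomastigotes per well. Compound: single 50 nL compound addition per well in DMSO. Incubation: co-culture of at least 90 h after 3 h attachment. Detection: GalScreen β-gal luminescence, detergent lysis, 60 min. Evaluation: parasite load inhibition, %.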
CSC inhib: blocks cancer stem cells; AID 2717; inhibition, % at 7.5 µM; 300,000 tested, 1.1% active; cancer stem cell-like cells viability, luminescence; in the data active means inhibition above about 75%; inconclusive means no clear call, values can overlap the other calls; tested in HMLE shEcad cells
Calb FLC: affects C. albicans growth with fluconazole. C. albicans CaCi-2 + fluconazole, Alamar Blue growth, 48 h. growth inhibition, % (test concentration not listed). 300,000 tested, 0.57% active. AID 1979;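 active means growth inhibition above about 58% in most replicates, limit read from the data, passing the limit was not always enough; inconclusive means exactly half the replicates above a set limit; inactive means most replicates below a set limit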;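 further: all wells also contain fluconazole at 8 µg/ml as a sub-toxic cotreatment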
H9c2 TAG inh: triacylglycerol accumulation inhibition | H9c2 cells, Nile Red lipid (TAG) fluorescence; cells loaded with 200 µM oleic acid | AID 651582 | 230,000 tested, 0.66% active | inhibition, % at 12.5 µM;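 active means pattern-corrected inhibition of lipid staining of at least 50% with the nuclear-stain viability signal not falling by more than 50%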
Beta apoptosis: blocks beta cell apoptosis. INS-1E cytokine-induced death, ATP luminescence, 48 h; percent of positive-control rescue, neutral wells zero. protection from apoptosis, % (test concentration not listed). 300,000 tested, 0.8% active;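 active means Every replicate reaches about 75%, or at least half do and their mean reaches it too, limit read from the data; inconclusive means At least half of replicates reach the limit but their mean does not; inactive means Under half of replicates reach the limit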;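 further: higher means more ATP so stronger rescue from cytokine killing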
Each line names hits and unclear results; the compound was inactive in the other large screens. Shown are actives, neighbours in structure and some others; about 3.1% of the full set was active somewhere.

O=C(Nc1nc(-c2ccccn2)cs1)c1ccc([N+](=O)[O-])o1	Beta apoptosis 90
COc1ccc(Cc2nnc(Cl)c3ccccc23)cc1OC	none (no result: H9c2 TAG inh)
COCCCNC(=S)N/N=C/c1cccc(OC)c1O	Beta apoptosis 88 (no result: T cruzi repl)
CN(N=Cc1ccccc1O)c1ccc2ccccc2n1	none (no result: A1 inh, T cruzi repl, CSC inhib, Calb FLC, Beta apoptosis)
O=C(NC1CCCCC1)c1cc(S(=O)(=O)N2CCOCC2)c(Cl)cc1Cl	none (no result: H9c2 TAG inh)
CC1CCc2c(sc3ncnc(N4CCOCC4)c23)C1 (stereo not given)	Calb FLC 87.8
COc1ccc(CCC(=O)N2CC(C)OC(C)C2)cc1 (stereo not given)	Calb FLC 89 (no result: H9c2 TAG inh)
COc1cc(OC)c(OC)cc1/C=N/Nc1nc2ccccc2[nH]1	none
CC(=O)c1ccc(OCCCC(=O)Nc2cc(S(=O)(=O)N3CCCCC3)ccc2C)cc1	none (no result: A1 inh, T cruzi repl, CSC inhib, Calb FLC, Beta apoptosis)
CCC(C)c1ccccc1N1CC(C(=O)N2CCN(S(=O)(=O)c3cccc([N+](=O)[O-])c3)CC2)CC1=O (stereo not given)	none (no result: A1 inh, T cruzi repl, CSC inhib, Calb FLC, Beta apoptosis)
O=C1Nc2ccccc2Oc2cc([N+](=O)[O-])ccc21	T cruzi repl 66.8
Cn1cnc(Sc2ncnc3nc[nH]c23)c1[N+](=O)[O-]	CSC inhib 84
CCOC(=O)c1c(NC(=O)/C=C\C(=O)O)sc(C)c1-c1ccccc1	none
OC(C#CCN1CCCC1)(c1ccccc1)c1cccnc1 (stereo not given)	none
Cc1cc(C)nc(SCC(=O)NNS(=O)(=O)c2ccc(C#N)cc2)n1	none (no result: A1 inh, T cruzi repl, CSC inhib, Calb FLC, Beta apoptosis)
O=C(O)C1CCN(C(=O)c2ccc3c(c2)OCO3)CC1	none
CCn1c(SCC(=O)Nc2ccc(Cl)cc2)nc2nc3c(cc2c1=O)CCCC3	none (no result: H9c2 TAG inh)
CCc1ccc2nc3nc(C)cc(C)c3c(N)c2c1	none (no result: H9c2 TAG inh)
Cc1ccc2[nH]c(-c3cccc(F)c3)cc(=O)c2c1	none (no result: H9c2 TAG inh)
CC1=C(C(=O)OCc2ccccc2)C(c2cccc3ccccc23)NC(=O)N1CCCC(=O)O (stereo not given)	none (no result: T cruzi repl, Calb FLC)
C/C(=N\NC(=O)c1cccc(S(=O)(=O)N2CCOCC2)c1)c1ccc(C)cc1	none (no result: T cruzi repl, Calb FLC)
Cc1cc(C(=O)Nc2nc(-c3ccccn3)cs2)ccc1[N+](=O)[O-]	T cruzi repl 80, Calb FLC 110
Cc1snc(S(=O)(=O)/C(C#N)=N/Nc2ccc(C(F)(F)F)cc2)c1C#N	CSC inhib 89.0
C/C(=N\NC(=S)NC(C)C)c1ccccc1	none
O=C(N/N=C/c1cn(-c2cccs2)nc1-c1ccccc1)c1ccccc1Br	CSC inhib 83.3 (no result: H9c2 TAG inh)
COC(=O)c1noc(-c2ccc(OC)cc2)n1	none
CCN1CCN(c2c(Cl)cccc2NC(=O)c2ccc([N+](=O)[O-])o2)CC1	Beta apoptosis 103
Cc1ccc(O)c(-c2cc3ccccc3[nH]2)c1	Calb FLC 82.6 (no result: H9c2 TAG inh)
CC(C)c1nnc(NC(=O)C2CCCN2C(=O)Nc2cccc(Cl)c2)s1 (stereo not given)	none (no result: H9c2 TAG inh)
COc1ccc(Cl)cc1NC(=O)CCc1nnc2ccc(N3CCN(C)CC3)nn12	none (no result: H9c2 TAG inh)
CC(/C=N/n1c(C2CCCCC2)n[nH]c1=S)=C\c1ccccc1	CSC inhib 98 (no result: H9c2 TAG inh)
O=C(c1ccccc1)N1CCN(c2cc(Cl)nc3cc(-c4cccc(Cl)c4)nn23)CC1	none (no result: A1 inh, T cruzi repl, CSC inhib, Calb FLC, Beta apoptosis)
Cc1sc2nc(CSC(C)C(=O)Nc3cc(S(C)(=O)=O)ccc3Cl)[nH]c(=O)c2c1C (stereo not given)	none
COC(=O)c1ccc(Nc2cc(C)nc(-c3ccccc3O)n2)cc1	none (no result: H9c2 TAG inh)
COC(=O)c1cccc(Nc2cc(C)nc(-c3ccccc3O)n2)c1	T cruzi repl 57.9, CSC inhib inconclusive (no result: H9c2 TAG inh)
O=C(CCNS(=O)(=O)c1ccc(OC(F)(F)F)cc1)NCCc1c[nH]c2ccccc12	none (no result: T cruzi repl, Calb FLC)
c1ccc(CN2CCC(Nc3nc(-c4ccccc4)nc4ccccc34)CC2)cc1	CSC inhib 139.0
CN(Cc1ccccc1)C(=O)c1cccc(NC(=O)Cc2ccc(NC(=O)C3CCCN(C(=O)c4ccccc4)C3)cc2)c1 (stereo not given)	none (no result: A1 inh, T cruzi repl, CSC inhib, Calb FLC, Beta apoptosis)
O=C(CCS(=O)(=O)c1ccccc1)N(CCCN1CCOCC1)c1nc2c(F)cccc2s1	T cruzi repl 54.7 (no result: CSC inhib)
O=C(N/N=C/c1cc(Br)ccc1O)c1ccncc1	H9c2 TAG inh 55.9
CCN(CC)CCNC(=O)C1CCN(S(=O)(=O)c2c(C)noc2/C=C/c2ccccc2F)CC1	none (no result: H9c2 TAG inh)
Cc1ccc(S(=O)(=O)NCC2CCC(C(=O)NCCCN3CCCC3=O)CC2)cc1 (stereo not given)	none (no result: H9c2 TAG inh)
CCCCNC(=O)C(C#N)c1nc2ccccc2nc1N1CCN(Cc2ccc3c(c2)OCO3)CC1 (stereo not given)	none (no result: A1 inh, T cruzi repl, CSC inhib, Calb FLC, Beta apoptosis)
CCOC(=O)c1cnc(-n2nc(C)cc2C)nc1NC(C)c1ccccc1 (stereo not given)	T cruzi repl 60, Beta apoptosis 88 (no result: A1 inh, CSC inhib, H9c2 TAG inh)
Cc1cccc(NC(=S)N(CCc2nc3cc(C)c(C)cc3[nH]2)Cc2cccnc2)c1	T cruzi repl 79.4 (no result: CSC inhib, H9c2 TAG inh, Beta apoptosis)
CN1CCN(c2nc3ccccc3nc2C(C#N)S(=O)(=O)c2ccccc2)CC1 (stereo not given)	none (no result: H9c2 TAG inh)
S=C(NC1CCCCC1)N1CCn2cccc2C1c1ccncc1 (stereo not given)	none
CCC(C(=O)OCC(=O)Nc1ccc(SC(F)F)cc1)c1ccccc1 (stereo not given)	T cruzi repl 58.5 (no result: A1 inh, CSC inhib, H9c2 TAG inh, Beta apoptosis)
COc1cccc(C(=O)N/N=C(/c2ccccc2)c2ccccn2)c1	T cruzi repl 55, Beta apoptosis 101
N#C/C(=C\c1ccc(N2CCOCC2)o1)c1ccccc1	none (no result: H9c2 TAG inh)
COc1ccc(N(C(=O)Cn2nnc3ccccc32)C(C(=O)NC(C)(C)C)c2ccc(OC)c(O)c2)cc1 (stereo not given)	Calb FLC 78
O=C(N/N=C\c1cc(Br)ccc1O)c1ccc(S(=O)(=O)N2CCCCC2)cc1	T cruzi repl 59.0, CSC inhib 103.7, Beta apoptosis 100.3 (no result: H9c2 TAG inh)
COc1ccc(OC)c(NC(=O)CN(Cc2ccc(F)cc2)C2CCCCC2)c1	Beta apoptosis 100.5 (no result: H9c2 TAG inh)
CCCNC(=O)c1c(N)n(-c2cccc(OC)c2)c2nc3ccccc3nc12	Calb FLC inconclusive, Beta apoptosis 104 (no result: H9c2 TAG inh)
CCOc1ccc(CNc2ccc(N3CCCC3)cc2)cc1	Beta apoptosis 109 (no result: H9c2 TAG inh)
Nc1ccc(CSc2ccccc2)cc1	none (no result: A1 inh, T cruzi repl, CSC inhib, Calb FLC, Beta apoptosis)
N#CC(C#N)=C(Nc1ccc(F)cc1)SCc1cccc(F)c1	Beta apoptosis 102
C[C@H]1CN=C(Nc2ccccc2)N1CCc1ccccc1	none (no result: T cruzi repl, Calb FLC)
COc1ccccc1C(=O)Nn1c(C2CCC2)nc2ccccc2c1=O	T cruzi repl 55.9 (no result: CSC inhib, H9c2 TAG inh)
CCCc1cc(C(=O)Nc2sc3c(c2C#N)CCC3)no1	Calb FLC 84.1
CN(CCc1ccccn1)S(=O)(=O)c1ccccc1F	none
CCCCCc1cc(O)c2c(C)cc(=O)oc2c1	Beta apoptosis 130 (no result: H9c2 TAG inh)
COc1ccc(OC2CCN(C(=O)Nc3ccc(C)cc3)CC2)cc1	none (no result: H9c2 TAG inh)
